ChEMBL document CHEMBL1806474, “Diversity oriented design of various hydrazides and their in vitro evaluation against Mycobacterium tuberculosis H37Rv strains” (2011)
Converted amounts (≈) assume the structure as drawn.

Tests used:
Format in all cases: functional
[1] = tested on: Mycobacterium tuberculosis; test: Growth inhibition of Mycobacterium tuberculosis H37Rv ATCC 27294 after 5 to 8 days by microplate alamar blue assay
[2] = tested on: Mycobacterium tuberculosis; test: Antimycobacterial activity against Mycobacterium tuberculosis H37Rv ATCC 27294 after 5 to 8 days by microplate alamar blue assay
[3] = tested on: Mycobacterium tuberculosis; test: Antimycobacterial activity against Mycobacterium tuberculosis
Summary of the method: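 Radiometric BACTEC 460 assay in 7H12 broth (BACTEC-12B, 4 mL) with M. tuberculosis H37Rv ATCC 27294. Inoculum came from 7H9/glycerol/0.05% Tween 80 cultures at OD550 0.45–0.55, diluted to reach GI 999 in five days. Compounds were from 1 mg/mL DMSO stocks, with DMSO controls. GI was read daily at 37 °C, 5–8 days. % inhibition = [1 − (GI test/GI control)] × 100. MIC was set against a 1:100 diluted control.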

[4] = Mycobacterium tuberculosis, H37Rv ATCC 27294

Compound | growth inhibition (GI) [1] | MIC99 [2, 4] | MIC [3] | MIC97 [2] | MIC95 [2, 4]
Cc1cccc(N/N=C2\C(=O)Oc3ccc4ccccc4c3C2=O)c1C | 64% | < 6.25 µg/mL | – | – | –
O=C1Nc2c(ccc(Cl)c2Cl)C(=O)/C1=N/Nc1ccccc1 | 85% | < 6.25 µg/mL | – | – | –
CC(=O)c1c(C)[nH]c(C(=O)N/N=C/c2ccc(C)cc2)c1C | 92% | < 6.25 µg/mL | – | – | –
CC(=O)c1c(C)[nH]c(C(=O)N/N=C/c2cccc([N+](=O)[O-])c2)c1C | 18% | < 6.25 µg/mL | – | – | –
O=C1Nc2ccc(Cl)cc2C(=O)/C1=N/Nc1ccccc1[N+](=O)[O-] | 64% | < 6.25 µg/mL | – | – | –
O=C1Oc2ccc(-c3ccccc3)cc2C(=O)/C1=N/Nc1c(Cl)cccc1Cl | 23% | < 6.25 µg/mL | – | – | –
O=C1Nc2c(cccc2[N+](=O)[O-])C(=O)/C1=N/Nc1cccc(Cl)c1 | 82% | < 6.25 µg/mL | – | – | –
O=C1Nc2c(cccc2[N+](=O)[O-])C(=O)/C1=N/Nc1cccc([N+](=O)[O-])c1 | 60% | < 6.25 µg/mL | – | – | –
Cc1cc(C)cc(N/N=C2\C(=O)Oc3ccc4ccccc4c3C2=O)c1 | 58% | < 6.25 µg/mL | – | – | –
Cc1cccc(N/N=C2\C(=O)Oc3ccc(-c4ccccc4)cc3C2=O)c1 | 23% | < 6.25 µg/mL | – | – | –
O=C1Nc2ccccc2C(=O)/C1=N/Nc1ccccc1 | 97% | < 6.25 µg/mL | – | – | –
O=C1Oc2ccc3ccccc3c2C(=O)/C1=N/Nc1ccccc1 | 62% | < 6.25 µg/mL | – | – | –
COc1ccc(N/N=C2\C(=O)Oc3ccc4ccccc4c3C2=O)cc1 | 55% | < 6.25 µg/mL | – | – | –
CN1C(=O)/C(=N\Nc2ccccc2[N+](=O)[O-])C(=O)c2ccccc21 | 94% | < 6.25 µg/mL | – | – | –
Cc1cccc(N/N=C2\C(=O)Nc3cc(Cl)ccc3C2=O)c1 | 70% | < 6.25 µg/mL | – | – | –
O=C1Nc2cc([N+](=O)[O-])ccc2C(=O)/C1=N/Nc1ccc(Br)cc1 | 100% | < 6.25 µg/mL | – | – | –
CCCc1cc(=O)oc2c3c(c4c(c12)OC(C)(C)C=C4)O[C@H](C)[C@@H](C)[C@@H]3O [CALANOLIDE A] | – | – | 3.13 µg/mL (≈ 8.45 µM) | – | –
O=C1Nc2cc([N+](=O)[O-])ccc2C(=O)/C1=N/Nc1ccccc1-c1ccccc1 | 100% | < 6.25 µg/mL | – | – | –

Compound | growth inhibition (GI) [1] | MIC99 [2, 4] | MIC [3] | MIC97 [2] | MIC95 [2, 4]
Cc1c(Cl)cccc1N/N=C1\C(=O)Nc2cc([N+](=O)[O-])ccc2C1=O | 98% | < 6.25 µg/mL | – | – | –
O=C1Oc2ccc(-c3ccccc3)cc2C(=O)/C1=N/Nc1cccc(F)c1Cl | 19% | < 6.25 µg/mL | – | – | –
Cc1ccccc1N/N=C1\C(=O)Oc2ccc(-c3ccccc3)cc2C1=O | 17% | < 6.25 µg/mL | – | – | –
CC(=O)c1c(C)[nH]c(C(=O)N/N=C/c2ccc([N+](=O)[O-])cc2)c1C | 32% | < 6.25 µg/mL | – | – | –
O=C1Nc2c(cccc2[N+](=O)[O-])C(=O)/C1=N/Nc1ccc(Cl)c(Cl)c1 | 79% | < 6.25 µg/mL | – | – | –
O=C1Nc2c(cccc2[N+](=O)[O-])C(=O)/C1=N/Nc1ccc(Cl)cc1 | 61% | < 6.25 µg/mL | – | – | –
O=C1Oc2ccc3ccccc3c2C(=O)/C1=N/Nc1ccc(Cl)cc1 | 88% | < 6.25 µg/mL | – | – | –
O=C1Oc2ccc3ccccc3c2C(=O)/C1=N/Nc1ccc([N+](=O)[O-])cc1 | 94% | < 6.25 µg/mL | – | – | –
CO[C@H]1/C=C/O[C@@]2(C)Oc3c(C)c(O)c4c(O)c(c(/C=N/N5CCN(C)CC5)c(O)c4c3C2=O)NC(=O)/C(C)=C\C=C\[C@H](C)[C@H](O)[C@@H](C)[C@@H](O)[C@@H](C)[C@H](OC(C)=O)[C@@H]1C [RIFAMPIN] | – | – | – | 0.015 µg/mL (≈ 0.0182 µM) | 0.25 µg/mL (≈ 0.304 µM)
Cc1cccc(N/N=C2\C(=O)Nc3c(cccc3[N+](=O)[O-])C2=O)c1 | 95% | < 6.25 µg/mL | – | – | –
O=C1Oc2ccc(-c3ccccc3)cc2C(=O)/C1=N/Nc1ccccc1[N+](=O)[O-] | 25% | < 6.25 µg/mL | – | – | –
CC(=O)c1c(C)[nH]c(C(=O)N/N=C/c2cccc(Cl)c2)c1C | 29% | < 6.25 µg/mL | – | – | –
O=C1Nc2cc([N+](=O)[O-])ccc2C(=O)/C1=N/Nc1ccc(Cl)c(F)c1 | 70% | < 6.25 µg/mL | – | – | –
O=C1Nc2c(cccc2[N+](=O)[O-])C(=O)/C1=N/Nc1ccccc1[N+](=O)[O-] | 80% | < 6.25 µg/mL | – | – | –
O=C1Oc2ccc(-c3ccccc3)cc2C(=O)/C1=N/Nc1ccc(F)cc1 | 18% | < 6.25 µg/mL | – | – | –
O=C1Nc2ccc(Cl)cc2C(=O)/C1=N/Nc1ccc(Cl)cc1 | 98% | < 6.25 µg/mL | – | – | –
O=C1Nc2c(ccc(Cl)c2Cl)C(=O)/C1=N/Nc1ccc([N+](=O)[O-])cc1 | 89% | < 6.25 µg/mL | – | – | –
CC(=O)c1c(C)[nH]c(C(=O)N/N=C/c2ccc(N(C)C)cc2)c1C | 18% | < 6.25 µg/mL | – | – | –
